# Measurements gathered from unrelated publications.
# Each line is one published result; the experiments were not run side by side.
# CNR1: Cannabinoid receptor 1 (CNR1, Homo sapiens, UniProt P21554)
# PPO3: PPO3 (Agaricus bisporus, UniProt C7FF04)
SMILES,target,effect on,mode,technique,concentration,endpoint,value
CCCCCc1ccccc1C/C=C\C/C=C\C/C=C\CCCC(=O)N[C@H](C)CO,CNR1,β-arrestin recruitment,agonist,,,Emax,42%
COc1cc(/C=C/C(=O)O)ccc1OCc1cn(CC(=O)Nc2ccc(Cl)cc2)nn1,PPO3,enzyme activity,inhibitor,,40 µM,inhibition,12.3%
CCCCC/C=C\[C@H](C)/C=C\C/C=C\Cc1ccccc1CCCC(=O)OC(CO)CO,CNR1,β-arrestin recruitment,agonist,,,Emax,10%
c1cncc([C@@H]2CCCN2)c1,"Neuronal acetylcholine receptor; alpha4/beta2 (Rattus norvegicus, UniProt P09483+P12390)",ligand displacement,,radioligand,50 µM,inhibition,88.1%
COc1cc(/C=C/C(=O)O)ccc1OCc1cn(CC(=O)Nc2ccccc2[N+](=O)[O-])nn1,PPO3,enzyme activity,inhibitor,,40 µM,inhibition,11.5%
CC(C)CC(=O)OC[C@H]1O[C@@](C#N)(c2ccc3c(N)ncnn23)[C@H](O)[C@@H]1O,CNR1,cell-free assay,,,20 µM,inhibition,-4%
COc1cc2c3c(c1OC)-c1c(cccc1OC)CC3N(C)CC2 (racemic),"5-hydroxytryptamine receptor 2A (HTR2A, Homo sapiens, UniProt P28223)",ligand displacement,,radioligand,10 µM,inhibition,42%
COc1cc(/C=C/C(=O)O)ccc1OCc1cn(CC(=O)Nc2ccccc2C)nn1,PPO3,enzyme activity,inhibitor,,40 µM,inhibition,16%
[2H]c1c([2H])c([C@]2([2H])CCCN2C(=O)C(C)(C)Oc2ccc3cn[nH]c3c2)c([2H])c([2H])c1C([2H])([2H])[2H],"Mitogen-activated protein kinase kinase kinase 3 (MAP3K3, Homo sapiens, UniProt Q99759)",binding,,competition with immobilised ligand,1 µM,remaining binding,100%
CCCCC/C=C\C/C=C\C/C=C\C/C=C\CCCC(=O)OC(CO)CO,CNR1,β-arrestin recruitment,agonist,,,Emax,96%
COc1cc(/C=C/C(=O)O)ccc1OCc1cn(CC(=O)Nc2cccc([N+](=O)[O-])c2)nn1,PPO3,enzyme activity,inhibitor,,40 µM,inhibition,12.1%
CCCCC/C=C\C/C=C\C/C=C\Cc1ccccc1CCCC(=O)N[C@H](C)CO,CNR1,β-arrestin recruitment,agonist,,,Emax,80%
CN1CCC[C@H]1c1cccnc1,"Histamine H4 receptor (HRH4, Homo sapiens, UniProt Q9H3N8)",ligand displacement,,,50 µM,inhibition,-19.9%
